The array DNA melting data of Ke et al. (doi:10.1101/2024.01.08.574731)

Assays:
[1] = folding enthalpy; higher = less favourable; fluorescence melt of hairpins on a sequencing array, two-state fit; conditions: sodium 0.088 M
Outline: (§1)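 Bootstrapped two-state fits yielded melting temperature and folding enthalpy for library hairpins. Cy3 fluorescence, with annealed Cy3 and quencher oligos, was imaged on a sequenced MiSeq flow cell in 50 mM Na-HEPES pH 8.0, 25 mM NaCl in 2.5 °C steps up to 60 °C, and normalised to pre-quench Cy3 and to control constructs. Four replicates were combined by inverse variance, and fitted temperatures were raised by 9.35 °C to match UV melts.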

[2] = melting temperature; fluorescence melt of hairpins on a sequencing array, two-state fit, raised by 9.35 °C to match UV melts; conditions: sodium 0.088 M
Outline: as §1

| Sequence | folding enthalpy [1] | Tm [2] |
| --- | --- | --- |
| GCATCCGAAAGGACCTGC ((((((....)))..))) | -12.9 kcal/mol | 30 °C |
| GCATCCGAAAGGACTGC ((((((....))).))) | -15 kcal/mol | 47.8 °C |
| GCATCCGAAAGGAGGTGC ((((((....)))..))) | -24.9 kcal/mol | 48.1 °C |
| GCATCCGAAAGGATATGC ((((((....)))..))) | -15.7 kcal/mol | 47.6 °C |
| GCATCCGCGAAAGCGTGC (((..(((....)))))) | -10.9 kcal/mol | 40.3 °C |
| GCATCCGGAAACGGACGC ((.((((....)))).)) | -31.2 kcal/mol | 51.3 °C |
| GCATCGCGAAAGCCAGGC ((.(.((....)).).)) | -10.4 kcal/mol | 37.2 °C |
| GCATCGCGAAAGCGCCGC ((..(((....)))..)) | -10.5 kcal/mol | 38 °C |
| GCATCGCGAAAGCGGAGC ((..(((....)))..)) | -16.5 kcal/mol | 54.2 °C |
| GCATCGCGAAAGCGGGGC ((..(((....)))..)) | -22.2 kcal/mol | 63.1 °C |
| GCATCGCGAAAGCTTTGC (((..((....))..))) | -18.6 kcal/mol | 41.2 °C |
| GCATCTACGAAAGTATGC (((..(((....)))))) | -20.7 kcal/mol | 34.6 °C |
| GCATCTGAAAAGATGC ((((((....)))))) | -32.6 kcal/mol | 64.7 °C |
| GCATGAACGAAAGTTTGC (((..(((....)))))) | -20.5 kcal/mol | 33.9 °C |
| GCATGAGAAATCATGC ((((((....)))))) | -38.7 kcal/mol | 56.4 °C |
| GCATGAGGAAACTTATGC ((((.((....)).)))) | -34.7 kcal/mol | 44.2 °C |
| GCATGAGGAAACTTGTGC (((..((....))..))) | -26.6 kcal/mol | 35.9 °C |
| GCATGCACGAAAGTGTGC (((..(((....)))))) | -13.3 kcal/mol | 42.5 °C |
| GCATGCGGAAACGCACAC (..((((....))))..) | -9.47 kcal/mol | 27.7 °C |
| GCATGGCGAAAGCAAGGC ((.(.((....)).).)) | -17.2 kcal/mol | 49.5 °C |
| GCATGGCGAAAGCAATGC ((((.((....)).)))) | -30.6 kcal/mol | 64.8 °C |
| GCATGGCGAAAGCAGTGC (((..((....))..))) | -19.7 kcal/mol | 56.5 °C |
| GCATGGCGAAAGCCAAGC ((.((((....)))).)) | -17.6 kcal/mol | 61.6 °C |

| Sequence | folding enthalpy [1] | Tm [2] |
| --- | --- | --- |
| GCATGGCGAAAGCTCTGC (((..((....))..))) | -18 kcal/mol | 43.2 °C |
| GCATGGGAAACCATGC ((((((....)))))) | -34.4 kcal/mol | 65.6 °C |
| GCATGGGCGAAAGCCTGC (((..(((....)))))) | -16.3 kcal/mol | 48.7 °C |
| GCATGGGGAAACCCACAC (..((((....))))..) | -14.2 kcal/mol | 29 °C |
| GCATGGGGAAACTCGTGC (((.(.(....).).))) | -26.2 kcal/mol | 41 °C |
| GCATGTACGAAAGTATGC (((..(((....)))))) | -29.3 kcal/mol | 43.8 °C |
| GCATGTCGAAAGACGTGC (((.(((....))).))) | -36.8 kcal/mol | 65.6 °C |
| GCATGTGGAAACACACGC ((.((((....)))).)) | -25.8 kcal/mol | 46 °C |
| GCATGTGGAAACGCATGC (((((.(....).))))) | -44.7 kcal/mol | 55.9 °C |
| GCATGTGGAAACGTATGC ((((..(....)..)))) | -26.3 kcal/mol | 41 °C |
| GCATTACGAAAGTAGTGC (((.(((....))).))) | -31.7 kcal/mol | 52.4 °C |
| GCATTCCGAAAGGAGTGC (((.(((....))).))) | -40 kcal/mol | 58.4 °C |
| GCATTCGAAAGAAAATGC ((((((....)))..))) | -24.8 kcal/mol | 34.6 °C |
| GCATTCGGAAACGAATAC (.(((((....))))).) | -19.8 kcal/mol | 37 °C |
| GCATTGCGAAAGCATCGC ((..(((....)))..)) | -11.8 kcal/mol | 52.9 °C |
| GCATTGCGAAAGCATGGC ((..(((....)))..)) | -19.9 kcal/mol | 45.8 °C |
| GCATTGCGAAAGCCACGC ((.(.((....)).).)) | -8.66 kcal/mol | 38.2 °C |
| GCATTGCGAAAGCGCTGC (((..((....))..))) | -18.8 kcal/mol | 45.7 °C |
| GCATTGCGAAAGCGGTGC (((..((....))..))) | -22.3 kcal/mol | 58.8 °C |
| GCATTGCGAAAGCTATGC ((((.((....)).)))) | -38.9 kcal/mol | 62.5 °C |
| GCATTTGGAAACAAACGC ((.((((....)))).)) | -30.1 kcal/mol | 37.2 °C |
| GCATTTGGAAACGAATGC (((((.(....).))))) | -41.8 kcal/mol | 49 °C |
| GCATTTTCGAAAGAATGC (((..(((....)))))) | -28.4 kcal/mol | 35.5 °C |

| Sequence | folding enthalpy [1] | Tm [2] |
| --- | --- | --- |
| GCCAAACGAAAGTTCGGC (((.(((....))).))) | -36.8 kcal/mol | 51.3 °C |
| GCCAACACGAAAGTGGGC (((..(((....)))))) | -24.9 kcal/mol | 52.7 °C |
| GCCAACCCGAAAGGGGGC (((..(((....)))))) | -18.8 kcal/mol | 51.8 °C |
| GCCAACCGAAAGGTGGGC (((.(((....))).))) | -40.6 kcal/mol | 68.4 °C |
| GCCAACGAAAGTTAGGGC ((((((....)))..))) | -23.5 kcal/mol | 46.6 °C |
| GCCAACGAAAGTTATGGC ((((((....)))..))) | -30.7 kcal/mol | 45.7 °C |
| GCCAACGGAAACGTCAGC ((..(((....)))..)) | -12.1 kcal/mol | 28.3 °C |
| GCCAAGAAATTGGC (((((....))))) | -21.6 kcal/mol | 52.3 °C |
| GCCAAGCCGAAAGGCGGC (((..(((....)))))) | -16.1 kcal/mol | 64.2 °C |
| GCCAAGCGAAAGCCGGGC (((..((....))..))) | -22.4 kcal/mol | 57.7 °C |
| GCCAAGCGAAAGCGGGGC (((..((....))..))) | -28.6 kcal/mol | 68.3 °C |
| GCCAAGCGAAAGCGTTGC ((.(.((....)).).)) | -11.6 kcal/mol | 40.1 °C |
| GCCAAGCGAAAGCTTTGC ((.((((....)))).)) | -21.4 kcal/mol | 53.4 °C |
| GCCAAGGGAAACCCTAGC ((.(.((....)).).)) | -17.6 kcal/mol | 28.8 °C |
| GCCAATGAAAATTGGC ((((((....)))))) | -30.7 kcal/mol | 59.9 °C |
| GCCAATGGAAACATTAGC ((.((((....)))).)) | -17.4 kcal/mol | 32.1 °C |
| GCCAATGGAAACGTTGGC (((((.(....).))))) | -49.3 kcal/mol | 53.7 °C |
| GCCACCCGAAAGGGAGGC (((.(((....))).))) | -44.3 kcal/mol | 67.8 °C |
| GCCACCCGAAAGGGGGC (((.(((....)))))) | -22.8 kcal/mol | 68.5 °C |
| GCCACCGAAAGGTCAGGC ((((((....)))..))) | -23.1 kcal/mol | 48.4 °C |
| GCCACCGAAAGGTGCGGC ((((((....)))..))) | -13.1 kcal/mol | 60.8 °C |
| GCCACCGAAAGGTGTGGC ((((((....)))..))) | -17.5 kcal/mol | 58.2 °C |
| GCCACCGAAAGGTTAGGC ((((((....)))..))) | -25.5 kcal/mol | 51.1 °C |

| Sequence | folding enthalpy [1] | Tm [2] |
| --- | --- | --- |
| GCCACCGAAAGGTTTGGC ((((((....)))..))) | -26.6 kcal/mol | 48.7 °C |
| GCCACCGGAAACGGCAGC ((..(((....)))..)) | -15.6 kcal/mol | 31 °C |
| GCCACCGGAAACGGTAGC ((.((((....)))).)) | -21.2 kcal/mol | 48.1 °C |
| GCCACGCCGAAAGGCGGC (((..(((....)))))) | -7.28 kcal/mol | 48.3 °C |
| GCCACGCGAAAGCATGGC ((((.((....)).)))) | -32.9 kcal/mol | 66.8 °C |
| GCCACGCGAAAGCCGGGC (((..((....))..))) | -24.1 kcal/mol | 58 °C |
| GCCACGCGAAAGCCTCGC ((.(.((....)).).)) | -7.67 kcal/mol | 27 °C |
| GCCACGCGAAAGCGCAGC ((..(((....)))..)) | -10.6 kcal/mol | 43.6 °C |
| GCCACGCGAAAGCGGTGC ((..(((....)))..)) | -13.3 kcal/mol | 50.1 °C |
| GCCACGCGAAAGCTCGGC (((..((....))..))) | -22 kcal/mol | 51.2 °C |
| GCCACGCGAAAGCTGGGC (((..((....))..))) | -27 kcal/mol | 60 °C |
| GCCACGCGAAAGCTTCGC ((.(.((....)).).)) | -7.03 kcal/mol | 33.6 °C |
| GCCACGGGAAACCGCGAC (.(.(((....))).).) | -12.1 kcal/mol | 29.1 °C |
| GCCACGGGAAACCGTGAC (.(((((....))))).) | -16.5 kcal/mol | 51.1 °C |
| GCCACGGGAAACTGTGGC (((((.(....).))))) | -43.2 kcal/mol | 63.2 °C |
| GCCACTGCGAAAGCAGGC (((..(((....)))))) | -8.9 kcal/mol | 46 °C |
| GCCACTGGAAACAGCGAC (.(.(((....))).).) | -13.9 kcal/mol | 26 °C |
| GCCAGACGAAAGTCAGGC (((.(((....))).))) | -32.6 kcal/mol | 64.8 °C |
| GCCAGCCCGAAAGGGGGC (((..(((....)))))) | -14.7 kcal/mol | 55.3 °C |
| GCCAGCCGAAAGGCCGGC (((.(((....))).))) | -27.4 kcal/mol | 68.4 °C |
| GCCAGCGAAAGCTAGGC ((((((....))).))) | -25.9 kcal/mol | 66 °C |
| GCCAGCGAAAGCTCAGGC ((((((....)))..))) | -30.4 kcal/mol | 49.9 °C |
